Measured values from ChEMBL document CHEMBL4622996, “Discovery of Vixotrigine: A Novel Use-Dependent Sodium Channel Blocker for the Treatment of Trigeminal Neuralgia” (ACS Med Chem Lett, 2020).

Experiments:
[1] = Volume of distribution in steady state in dog at 0.5 mg/kg, iv; format: ADME, organism-based, Canis lupus familiaris; details: in vivo, read-out: Vdss
[2] = Apparent permeability in dog MDCK cells at pH 7.4; format: ADME, cell-based, Canis lupus familiaris
Method in brief: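 MDCK cell monolayer permeability measured at pH 7.4, reported as apparent permeability in nm/s.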

[3] = Aqueous solubility of compound in HCl salt : water; format: physicochemical
[4] = biological target: T1, Solute carrier organic anion transporter family member 1B3 (Homo sapiens, UniProt Q9NPD5); assay: Inhibition of OATP1B3 (unknown origin)
T1 sequence (Q9NPD5 whole entry): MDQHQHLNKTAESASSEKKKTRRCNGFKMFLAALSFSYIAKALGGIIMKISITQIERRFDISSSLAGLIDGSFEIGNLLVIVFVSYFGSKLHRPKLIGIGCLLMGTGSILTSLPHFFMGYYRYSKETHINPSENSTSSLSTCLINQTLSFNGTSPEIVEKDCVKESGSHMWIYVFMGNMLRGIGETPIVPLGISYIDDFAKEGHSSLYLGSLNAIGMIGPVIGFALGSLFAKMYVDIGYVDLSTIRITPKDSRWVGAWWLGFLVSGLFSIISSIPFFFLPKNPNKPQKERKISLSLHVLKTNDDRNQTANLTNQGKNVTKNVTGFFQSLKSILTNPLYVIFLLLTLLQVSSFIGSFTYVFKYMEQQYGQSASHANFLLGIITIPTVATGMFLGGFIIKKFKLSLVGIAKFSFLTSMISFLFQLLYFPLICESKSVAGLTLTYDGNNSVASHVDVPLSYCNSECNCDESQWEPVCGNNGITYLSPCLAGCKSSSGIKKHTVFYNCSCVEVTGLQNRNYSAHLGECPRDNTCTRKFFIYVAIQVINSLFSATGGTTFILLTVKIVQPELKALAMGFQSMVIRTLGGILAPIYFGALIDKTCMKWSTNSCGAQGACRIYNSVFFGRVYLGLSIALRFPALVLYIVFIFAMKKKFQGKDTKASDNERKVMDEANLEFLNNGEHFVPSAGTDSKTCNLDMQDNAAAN

**Q.** Which Vd [1] does the source give for Cl.NC(=O)[C@@H]1CC[C@H](c2ccc(OCc3ccccc3F)cc2)N1 [RAXATRIGINE HYDROCHLORIDE] here?
**A.** 2 L/kg

**Q.** What about the Papp [2] of the same compound?
**A.** 38.6 ×10⁻⁶ cm/s

**Q.** And the solubility [3]?
**A.** 16.3 mg/mL

**Q.** And the “inhibition (INH)” value [4]?
**A.** Not Active
